ChEMBL document CHEMBL5357037, “Scaffold hopping based designing of selective ALDH1A1 inhibitors to overcome cyclophosphamide resistance: synthesis and biological evaluation” (RSC Med Chem, 2024)
Active and inactive are the calls of the source. The calls are words filed in the database; no cut-off is given here.

Assays:
A549 [1] = test: Anticancer activity against human A549 cells assessed as reduction in cell viability at 370 uM incubated for 19 hrs by MTT assay; format: functional, cell-based
MIA PaCa-2 [2] = test: Anticancer activity against human MIAPaCa-2 cells assessed as reduction in cell viability at 315 uM incubated for 19 hrs by MTT assay; format: functional, cell-based
A549 [3] = test: Reversal of Mafosfamide resistance in human A549 cells assessed as increase in Mafosfamide sensitivity by measuring reduction in cell viability measured after 19 hrs in presence of Mafosfamide by MTT assay; format: functional, cell-based
Procedure, shortened: (§1)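 A549 and MIA PaCa-2 cells, chosen for high ALDH1A1 expression, were obtained from NCCS. Viability was measured by MTT. Combination arms paired mafosfamide with ALDH1A1 inhibitors. Combination indices were calculated with the Chou–Talalay equation.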

[4] = Lipid-water partition coefficient, logP of the compound; format: physicochemical
[5] = target: T1, Aldehyde dehydrogenase 1A1 (Homo sapiens, UniProt P00352); test: Inhibition of human ALDH1A1 using propionaldehyde as substrate preincubated with enzyme for 15 mins followed by substrate addition in presence of NAD+ and measured for 5 mins by spectrophotometric analysis
T1 sequence (P00352 whole entry): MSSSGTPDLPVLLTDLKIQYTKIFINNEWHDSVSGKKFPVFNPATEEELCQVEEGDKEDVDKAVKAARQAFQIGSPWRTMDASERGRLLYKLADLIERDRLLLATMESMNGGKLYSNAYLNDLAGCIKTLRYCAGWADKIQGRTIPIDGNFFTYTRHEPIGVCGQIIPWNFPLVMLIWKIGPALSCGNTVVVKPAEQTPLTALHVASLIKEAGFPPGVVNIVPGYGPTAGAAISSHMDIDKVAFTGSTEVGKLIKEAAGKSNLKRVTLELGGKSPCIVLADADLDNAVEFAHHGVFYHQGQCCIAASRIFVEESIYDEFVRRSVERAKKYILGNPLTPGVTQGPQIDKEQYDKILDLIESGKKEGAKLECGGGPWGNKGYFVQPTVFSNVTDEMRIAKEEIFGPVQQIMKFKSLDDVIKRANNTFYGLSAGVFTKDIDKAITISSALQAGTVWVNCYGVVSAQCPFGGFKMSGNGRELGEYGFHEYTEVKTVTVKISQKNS
Procedure, shortened: (§2)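 Human recombinant ALDH1A1, ALDH2 or ALDH3A1 preincubated with test compounds for 15 min at 25 °C. NADH absorbance read kinetically for 5 min. IC50 fitted from five concentrations vs %inhibition. Single-point final concentrations were 10 μM for ALDH1A1 and 100 μM for ALDH2 and ALDH3A1.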

[6] = target: T2, Aldehyde dehydrogenase, mitochondrial (Homo sapiens, UniProt P05091); test: Inhibition of human ALDH2 using acetaldehyde as substrate preincubated with enzyme for 15 mins followed by substrate addition in presence of NAD+ and measured for 5 mins by spectrophotometric analysis; procedure, shortened: as §2
T2 sequence (P05091 whole entry): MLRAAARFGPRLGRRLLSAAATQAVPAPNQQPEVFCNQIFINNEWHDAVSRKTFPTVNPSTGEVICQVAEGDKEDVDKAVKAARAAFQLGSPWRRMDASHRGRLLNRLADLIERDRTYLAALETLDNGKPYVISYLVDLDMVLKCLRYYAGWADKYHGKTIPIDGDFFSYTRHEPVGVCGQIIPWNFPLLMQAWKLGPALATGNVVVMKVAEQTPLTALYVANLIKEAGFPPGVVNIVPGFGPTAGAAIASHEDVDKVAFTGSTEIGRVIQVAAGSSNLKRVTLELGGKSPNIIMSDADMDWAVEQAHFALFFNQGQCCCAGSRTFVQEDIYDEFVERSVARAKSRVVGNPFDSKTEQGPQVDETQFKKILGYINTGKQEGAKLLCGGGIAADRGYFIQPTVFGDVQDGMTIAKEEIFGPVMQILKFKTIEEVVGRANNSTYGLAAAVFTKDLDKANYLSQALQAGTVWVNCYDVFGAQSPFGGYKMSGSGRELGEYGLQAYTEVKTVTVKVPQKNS

[7] = target: T3, Aldehyde dehydrogenase, dimeric NADP-preferring (Homo sapiens, UniProt P30838); test: Inhibition of human ALDH3A1 using 4-nitrobenzaldehyde as substrate preincubated with enzyme for 15 mins followed by substrate addition in presence of NAD+ and measured for 5 mins by spectrophotometric analysis; procedure, shortened: as §2
T3 sequence (P30838 whole entry): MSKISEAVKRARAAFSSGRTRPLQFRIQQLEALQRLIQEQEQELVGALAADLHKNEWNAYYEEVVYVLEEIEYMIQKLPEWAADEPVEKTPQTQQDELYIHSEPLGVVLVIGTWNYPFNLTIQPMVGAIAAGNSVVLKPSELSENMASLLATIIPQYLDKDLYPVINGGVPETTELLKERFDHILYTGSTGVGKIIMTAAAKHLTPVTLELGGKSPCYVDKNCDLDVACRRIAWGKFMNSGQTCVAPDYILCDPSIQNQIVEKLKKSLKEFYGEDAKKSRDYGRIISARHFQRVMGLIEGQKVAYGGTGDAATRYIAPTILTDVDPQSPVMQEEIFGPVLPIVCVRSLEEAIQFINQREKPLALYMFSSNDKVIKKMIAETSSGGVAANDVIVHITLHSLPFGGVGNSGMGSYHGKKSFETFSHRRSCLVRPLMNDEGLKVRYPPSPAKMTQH

MIA PaCa-2 [8] = test: Synergistic anticancer activity against human MIAPaCa-2 cells assessed as combination index incubated for 19 hrs in presence of Mafosfamide by MTT assay; format: functional; procedure, shortened: as §1
MIA PaCa-2 [9] = test: Reversal of Mafosfamide resistance in human MIAPaCa-2 cells assessed as increase in Mafosfamide sensitivity by measuring reduction in cell viability measured after 19 hrs in presence of Mafosfamide by MTT assay; format: functional, cell-based; procedure, shortened: as §1
A549 [10] = test: Synergistic anticancer activity against human A549 cells assessed as combination index incubated for 19 hrs in presence of Mafosfamide by MTT assay; format: functional; procedure, shortened: as §1
A549 [11] = test: Anticancer activity against human A549 cells assessed as reduction in cell viability incubated for 19 hrs by MTT assay; format: functional, cell-based; procedure, shortened: as §1
MIA PaCa-2 [12] = test: Anticancer activity against human MIAPaCa-2 cells assessed as reduction in cell viability incubated for 19 hrs by MTT assay; format: functional, cell-based; procedure, shortened: as §1
[13] = target: T4, Aldehyde dehydrogenase, dimeric NADP-preferring (Homo sapiens) (UniProt P30838); test: Inhibition of human ALDH3A1 using 4-nitrobenzaldehyde as substrate at 100 uM preincubated with enzyme for 15 mins followed by substrate addition in presence of NAD+ and measured for 5 mins by spectrophotometric analysis; conditions: time 20.0 min; procedure, shortened: as §2
T4 sequence (whole entry): T3 sequence (P30838 whole entry)

[14] = target: T5, Aldehyde dehydrogenase 1A1 (Homo sapiens) (UniProt P00352); test: Inhibition of human ALDH1A1 using propionaldehyde as substrate at 10 uM preincubated with enzyme for 15 mins followed by substrate addition in presence of NAD+ and measured for 5 mins by spectrophotometric analysis; conditions: time 20.0 min; procedure, shortened: as §2
T5 sequence (whole entry): T1 sequence (P00352 whole entry)

[15] = target: T6, Aldehyde dehydrogenase, mitochondrial (Homo sapiens) (UniProt P05091); test: Inhibition of human ALDH2 using acetaldehyde as substrate at 100 uM preincubated with enzyme for 15 mins followed by substrate addition in presence of NAD+ and measured for 5 mins by spectrophotometric analysis; conditions: time 20.0 min; procedure, shortened: as §2
T6 sequence (whole entry): T2 sequence (P05091 whole entry)

## Clc1ccc(-c2nc3ccccc3n2Cc2ccccc2)cc1
A549 [1]
  Activity: Active
MIA PaCa-2 [2]
  Activity: Active
A549 [3]
  Activity: Active
[4]
  logP: 4.73
[5]
  IC50: 0.32 µM
[6]
  IC50: Not Active
[7]
  IC50: Not Active
MIA PaCa-2 [8]
  CI: 0.98
MIA PaCa-2 [9]
  Activity: Active
A549 [10]
  CI: 0.91

## c1ccc(Cn2c(-c3ccccc3)nc3ccccc32)cc1
[4]
  logP: 4.19
[5]
  IC50: 8.67 µM
[6]; read-out: IC50
  IC50: 95.6 µM
[7]; read-out: IC50
  IC50: 98.3 µM

## CN(C)c1ccc(-c2nc3ccccc3n2Cc2ccccc2)cc1
A549 [3]
  Activity: Active
[4]
  logP: 4.17
[5]
  IC50: 0.55 µM
[6]
  IC50: Not Active
[7]
  IC50: Not Active
A549 [11]
  Activity: inactive
MIA PaCa-2 [12]
  Activity: inactive
MIA PaCa-2 [8]
  CI: 0.81
MIA PaCa-2 [9]
  Activity: Active
A549 [10]
  CI: 0.69

## COc1ccc(-c2nc3ccccc3n2Cc2ccccc2)cc1
A549 [3]
  Activity: Active
[4]
  logP: 4.19
[5]
  IC50: 1.63 µM
[6]
  IC50: Not Active
[7]
  IC50: Not Active
A549 [11]
  Activity: inactive
MIA PaCa-2 [12]
  Activity: inactive
MIA PaCa-2 [8]
  CI: 0.84
MIA PaCa-2 [9]
  Activity: Active
A549 [10]
  CI: 0.74

## CC(C)CCn1c(CN2CCN(C(=O)C3CC3)CC2)nc2c1c(=O)n(C)c(=O)n2C
A549 [3]
  Activity: Active
MIA PaCa-2 [9]
  Activity: Active

## CN(C)c1ccc(Cn2c(-c3ccc(N(C)C)cc3)nc3ccccc32)cc1
[4]
  logP: 4.02
[13]
  inhibition: inactive
[14]
  inhibition: inactive
[15]
  inhibition: inactive
